Tests used:
Type in all cases: functional
[1] = Growth inhibition of human ovarian cancer cells after 48 hrs; conditions: Cancer cell lines
How it was run: (§1)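 NCI in vitro disease-oriented human tumor cell line screen. Compounds passing a one-dose primary assay (MCF-7, NCI-H460, SF-268; pass = growth of any line reduced to 32% or less) were tested on the 60-line panel over a 5-log dose range. Compounds were dissolved in DMSO, with under 1% DMSO in final dilutions, and tested in duplicate at 6×10^4 cells/ml. Cells were incubated at 37 °C in 5% CO2 for 48 h, then diluted 10-fold in saline and counted with a Coulter counter, with counts corrected for dilution. Controls held PBS/DMSO at identical dilutions. GI50 was reported per line and as subpanel/full-panel mean-graph midpoint.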

[2] = Growth inhibition of human CNS cancer cells after 48 hrs; conditions: Cancer cell lines; for CC50: read-out: LC50 (the source's name); how it was run: as §1
K562 = assay: Growth inhibition of human K562 cells after 48 hrs; conditions: K562, 48 h; how it was run: as §1
UACC-257 = assay: Growth inhibition of human UACC257 cells after 48 hrs; conditions: UACC-257, 48 h; how it was run: as §1
T47D = assay: Growth inhibition of human T47D cells after 48 hrs; how it was run: as §1
NSCLC = assay: Growth inhibition of human NSCLC cells after 48 hrs; how it was run: as §1
SK-MEL-2 = assay: Growth inhibition of human SK-MEL-2 cells after 48 hrs; conditions: SK-MEL-2, 48 h; how it was run: as §1
[3] = Growth inhibition of human renal cancer cells after 48 hrs; conditions: Cancer cell lines; for CC50: read-out: LC50 (the source's name); how it was run: as §1
[4] = Growth inhibition of human breast cancer cells after 48 hrs; conditions: Cancer cell lines; how it was run: as §1
[5] = Growth inhibition of human melanoma cells after 48 hrs; conditions: Melanoma cell; how it was run: as §1
SF-539 = assay: Growth inhibition of human SF539 cells after 48 hrs; conditions: SF-539, 48 h; for CC50: read-out: LC50 (the source's name); how it was run: as §1
[6] = Growth inhibition of human leukemia cells after 48 hrs; conditions: Leukemia cell; how it was run: as §1
RPMI-8226 = assay: Growth inhibition of human RPMI8226 cells after 48 hrs; conditions: RPMI-8226, 48 h; for CC50: read-out: LC50 (the source's name); how it was run: as §1
[7] = Growth inhibition of human prostate cancer cells after 48 hrs; conditions: Cancer cell lines; for CC50: read-out: LC50 (the source's name); how it was run: as §1
[8] = Growth inhibition of human Colon cancer cells after 48 hrs; conditions: Cancer cell lines; how it was run: as §1
CCRF-CEM = assay: Growth inhibition of human CCRF-CEM cells after 48 hrs; conditions: for CC50: read-out: LC50 (the source's name); how it was run: as §1
MCF7 = assay: Growth inhibition of human MCF7 cells after 48 hrs; conditions: MCF7, 48 h; for CC50: read-out: LC50 (the source's name); how it was run: as §1
HL-60(TB) = assay: Growth inhibition of human HL-60(TB) cells after 48 hrs; conditions: HL-60, 48 h; for CC50: read-out: LC50 (the source's name)
How it was run: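 NCI 60-cell-line screen over a 5-log dose range. Compounds were dissolved in DMSO, final DMSO under 1%. Duplicate wells were seeded at 6×10^4 cells/ml, with PBS/DMSO vehicle controls at identical dilutions. Cells were incubated 48 h at 37 °C in humidified 5% CO2, diluted 10-fold in saline, and counted by Coulter counter with dilution correction. GI50 read-out.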

## NS(=O)(=O)c1ccc(CNc2nc(-c3cccs3)nc3ccc(I)cc23)cc1
[1]
  GI50: 15.7 µM
  LC50: 89.1 µM
  TGI: 42.6 µM
[2]
  GI50: 18.2 µM
  TGI: 42.4 µM
  CC50: 89 µM
K562
  GI50: 37 µM
  LC50 (concentration killing 50% of cells): > 100 µM
  TGI: > 100 µM
UACC-257
  GI50: 14 µM
  LC50: 54 µM
  TGI: 28 µM
T47D
  GI50: 0.2 µM
  LC50: 82 µM
  TGI: 18 µM
NSCLC
  GI50: 14.7 µM
  LC50 (concentration killing 50% of cells): 82.2 µM
  TGI: 37 µM
SK-MEL-2
  GI50: 18 µM
  LC50: 61 µM
  TGI: 33 µM
[3]
  GI50: 13.6 µM
  TGI: 36.1 µM
  CC50: 88.1 µM
[4]
  GI50: 12.3 µM
  LC50: 80.8 µM
  TGI: 32.1 µM
[5]
  GI50: 16 µM
  LC50 (lethal concentration 50%): 58.3 µM
  TGI: 30.5 µM
SF-539
  GI50: 11 µM
  TGI: 31 µM
  CC50: 85 µM
[6]
  GI50: 23.9 µM
  TGI: 72.3 µM
RPMI-8226
  GI50: 19 µM
  TGI: 50 µM
  CC50: > 100 µM
[7]
  GI50: 17.1 µM
  TGI: 41.8 µM
  CC50: 80.8 µM
[8]
  GI50: 16.7 µM
  LC50: 66.4 µM
  TGI: 37.3 µM
CCRF-CEM
  GI50: 22 µM
  TGI: 60 µM
  CC50: > 100 µM
MCF7
  GI50: 0.6 µM
  TGI: 16 µM
  CC50: > 100 µM
HL-60(TB)
  GI50: 30 µM
  TGI: > 100 µM
  CC50: > 100 µM

## O=C(Nc1ccc(I)cc1C(=O)Nc1ccc(O)cc1)c1cccs1
[1]
  GI50: 13.3 µM
  LC50: 72.5 µM
  TGI: 35.4 µM
[2]
  GI50: 12.2 µM
  TGI: 32.4 µM
  CC50: 77.6 µM
K562
  GI50: 24 µM
  LC50 (concentration killing 50% of cells): > 100 µM
  TGI: > 100 µM
UACC-257
  GI50: < 0.01 µM
  LC50: > 100 µM
  TGI: 22 µM
T47D
  GI50: 2 µM
  LC50: 50 µM
  TGI: 11 µM
NSCLC
  GI50: 13.5 µM
  LC50 (concentration killing 50% of cells): 74.6 µM
  TGI: 33.1 µM
SK-MEL-2
  GI50: 16 µM
  LC50: 57 µM
  TGI: 30 µM
[3]
  GI50: 13.2 µM
  TGI: 29.3 µM
  CC50: 64.1 µM
[4]
  GI50: 11.9 µM
  LC50: 79.4 µM
  TGI: 36.8 µM
[5]
  GI50: 11.1 µM
  LC50 (lethal concentration 50%): 63.8 µM
  TGI: 26.9 µM
SF-539
  GI50: < 0.01 µM
  TGI: 15 µM
  CC50: 62 µM
[6]
  GI50: 11.5 µM
  TGI: 60.6 µM
[6]; read-out: LC50 (the source's name)
  CC50: 91 µM
RPMI-8226
  GI50: 3 µM
  TGI: 18 µM
  CC50: 57 µM
[7]
  GI50: 8.7 µM
  TGI: 21.1 µM
  CC50: 45.8 µM
[8]
  GI50: 15.2 µM
  LC50: 74.6 µM
  TGI: 34.5 µM
MCF7
  GI50: 12 µM
  TGI: 33 µM
  CC50: 94 µM
HL-60(TB)
  GI50: 8 µM
  TGI: 37 µM
  CC50: > 100 µM

## O=C(Nn1c(-c2cccs2)nc2ccc(I)cc2c1=O)c1ccccc1
[1]
  GI50: 27.4 µM
  TGI: 74.4 µM
[2]
  GI50: 27.4 µM
  TGI: 85.8 µM
K562
  GI50: 44 µM
  LC50 (concentration killing 50% of cells): > 100 µM
  TGI: > 100 µM
UACC-257
  GI50: < 0.01 µM
  LC50: > 100 µM
  TGI: 31 µM
T47D
  GI50: 11 µM
  LC50: > 100 µM
  TGI: 38 µM
NSCLC
  GI50: 25.6 µM
  TGI: 75.3 µM
SK-MEL-2
  GI50: 24 µM
  LC50: > 100 µM
  TGI: 69 µM
[3]
  GI50: 32.1 µM
  TGI: 86.7 µM
[4]
  GI50: 24.5 µM
  TGI: 72.5 µM
[5]
  GI50: 35.5 µM
  TGI: 62.1 µM
SF-539
  GI50: 30 µM
  TGI: > 100 µM
  CC50: > 100 µM
[6]
  GI50: 33.9 µM
  TGI: 71.5 µM
RPMI-8226
  GI50: 23 µM
  TGI: 58 µM
  CC50: > 100 µM
[7]
  GI50: 27.2 µM
  TGI: 73.3 µM
[8]
  GI50: 35.4 µM
  TGI: 90 µM
CCRF-CEM
  GI50: 39 µM
  TGI: > 100 µM
  CC50: > 100 µM
MCF7
  GI50: 23 µM
  TGI: > 100 µM
  CC50: > 100 µM
HL-60(TB)
  GI50: 34 µM
  TGI: > 100 µM
  CC50: > 100 µM

— ChEMBL document CHEMBL1158347, “Substituted quinazolines, part 3. Synthesis, in vitro antitumor activity and molecular modeling study of certain 2-thieno-4(3H)-quinazolinone analogs” (2009)
